Values after ≈ are worked out from the molar mass of the structure shown. Active and inactive are the calls of the source. No cut-off for these calls is given here.
Columns and labels:
[1] = system: Streptococcus gordonii; experiment: Antibacterial activity against wild type penicillin-susceptible Streptococcus gordonii at 2 times MIC; assay type: functional, organism-based
Method in brief: (§1)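 S. gordonii was grown at 37°C in BHI broth without aeration from a 1/100 inoculum of an overnight culture. Penicillin G was added once OD620 reached 0.12, and growth was followed by OD620 against an untreated culture.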

[2] = system: Streptococcus gordonii; experiment: Induction of pbp2A gene expression in wild type penicillin-susceptible Streptococcus gordonii assessed as relative luciferase units relative to control; assay type: functional, organism-based
Method in brief: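 The pbp2A promoter was fused to promoterless luc on the chromosome (integrative pJDC9) in S. gordonii grown in BHI at 37°C, and penicillin G was added at OD620 0.12. Samples of 100 µl went into sodium citrate pH 5.5, then 50 µl of 1 mM D-luciferin in glycylglycine/MgSO4 buffer was added. Light was read for 10 s after a 2 s delay at 22°C, normalized to OD620, and expressed as % of the untreated culture.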

[3] = system: Streptococcus gordonii; experiment: Antibacterial activity against Streptococcus gordonii with non penicillin binding protein mutation; assay type: functional
[4] = system: Streptococcus gordonii; experiment: Increase in pbp2A gene expression in penicillin-resistant Streptococcus gordonii with penicillin binding protein PR1_2 evolved mutation at 1/2 times MIC assessed as relative luciferase units relative to control; assay type: functional, organism-based
Method in brief: (§2)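 pbp promoter–luc transcriptional fusions integrated into the chromosome of resistant strain PR1_2evolved. Cells grown at 37°C in BHI without aeration from a 1/100 overnight inoculum. Penicillin G at 1/2× or 1/8× MIC added at OD620 0.12. Samples taken into sodium citrate pH 5.5, with 1 mM D-luciferin solution in glycylglycine/MgSO4 buffer added. Light read 10 s at 22°C; RLU normalised to OD620, expressed as % of untreated; means of six experiments.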

[5] = system: Streptococcus gordonii; experiment: Antibacterial activity against penicillin-resistant Streptococcus gordonii with penicillin binding protein PR1_2 evolved mutation; assay type: functional
[6] = system: Streptococcus gordonii; experiment: Antibacterial activity against Streptococcus gordonii with penicillin binding protein mutation; assay type: functional
[7] = system: Streptococcus gordonii; experiment: Increase in pbp1B gene expression in penicillin-resistant Streptococcus gordonii with penicillin binding protein PR1_2 evolved mutation assessed as relative luciferase units relative to control; assay type: functional; method in brief: as §2
[8] = system: Streptococcus gordonii; experiment: Effect on pbp2B gene expression in penicillin-resistant Streptococcus gordonii with penicillin binding protein PR1_2 evolved mutation assessed as relative luciferase units relative to control; assay type: functional, organism-based; method in brief: as §2
[9] = system: Streptococcus gordonii; experiment: Increase in pbp2X gene expression in penicillin-resistant Streptococcus gordonii with penicillin binding protein PR1_2 evolved mutation assessed as relative luciferase units relative to control; assay type: functional; method in brief: as §2
[10] = system: Streptococcus gordonii; experiment: Increase in pbp2A gene expression in penicillin-resistant Streptococcus gordonii with penicillin binding protein PR1_2 evolved mutation assessed as relative luciferase units relative to control; assay type: functional; method in brief: as §2
[11] = system: Streptococcus gordonii; experiment: Increase in pbp1A gene expression in penicillin-resistant Streptococcus gordonii with penicillin binding protein PR1_2 evolved mutation at 1/8 times MIC assessed as relative luciferase units relative to control; assay type: functional, organism-based; method in brief: as §2
[12] = system: Streptococcus gordonii; experiment: Increase in pbp1A gene expression in penicillin-resistant Streptococcus gordonii with penicillin binding protein PR1_2 evolved mutation assessed as relative luciferase units relative to control; assay type: functional; method in brief: as §2
[13] = system: Streptococcus gordonii; experiment: Increase in pbp2B gene expression in penicillin-resistant Streptococcus gordonii with penicillin binding protein PR1_2 evolved mutation assessed as relative luciferase units relative to control; assay type: functional; method in brief: as §2
[14] = system: Streptococcus gordonii; experiment: Increase in pbp1A gene expression in penicillin-resistant Streptococcus gordonii with penicillin binding protein PR1_2 evolved mutation at 1/2 times MIC assessed as relative luciferase units relative to control; assay type: functional, organism-based; method in brief: as §2
[15] = system: Streptococcus gordonii; experiment: Effect on pbp2X gene expression in penicillin-resistant Streptococcus gordonii with penicillin binding protein PR1_2 evolved mutation assessed as relative luciferase units relative to control; assay type: functional, organism-based; method in brief: as §2
[16] = system: Streptococcus gordonii; experiment: Antibacterial activity against wild type penicillin-susceptible Streptococcus gordonii at 4 times MIC; assay type: functional, organism-based; method in brief: as §1

Question: How did the Activity [1] turn out when `CC1(C)S[C@@H]2[C@H](NC(=O)Cc3ccccc3)C(=O)N2[C@H]1C(=O)O` [PENICILLIN G] was run?
Answer: Active

Question: And the Activity [2]?
Answer: Active

Question: What about the MIC [3] of the same compound?
Answer: 0.008 µg/mL (≈ 0.0239 µM)

Question: And the Activity [4]?
Answer: Active

Question: And the MIC [5]?
Answer: 2 µg/mL (≈ 5.98 µM)

Question: What about the MIC [6] of the same compound?
Answer: 0.5 µg/mL (≈ 1.5 µM)

Question: What about the Activity [7] of the same compound?
Answer: 0.7

Question: And the Activity [8]?
Answer: inactive

Question: And the Activity [9]?
Answer: 2.1

Question: What about the Activity [10] of the same compound?
Answer: 1.59

Question: And the Activity [11]?
Answer: Active

Question: What about the Activity [12] of the same compound?
Answer: 1.55

Question: What about the Activity [13] of the same compound?
Answer: 1.39

Question: What about the Activity [14] of the same compound?
Answer: Active

Question: And the Activity [15]?
Answer: Active

Question: And the Activity [16]?
Answer: Active

Source: ChEMBL document CHEMBL1155142, “Promoter and transcription analysis of penicillin-binding protein genes in Streptococcus gordonii” (2007)
